In ChEMBL document CHEMBL3112454, “Discovery and SAR study of hydroxyacetophenone derivatives as potent, non-steroidal farnesoid X receptor (FXR) antagonists” (Bioorg Med Chem, 2014) one finds Ratio IC50 and IC50 data, which are given here for 21 compounds.

Each structure is given as a SMILES string.

Assay [1] has as its target T1, Bile acid receptor (Homo sapiens) (UniProt Q96RI1).
T1 sequence (whole entry): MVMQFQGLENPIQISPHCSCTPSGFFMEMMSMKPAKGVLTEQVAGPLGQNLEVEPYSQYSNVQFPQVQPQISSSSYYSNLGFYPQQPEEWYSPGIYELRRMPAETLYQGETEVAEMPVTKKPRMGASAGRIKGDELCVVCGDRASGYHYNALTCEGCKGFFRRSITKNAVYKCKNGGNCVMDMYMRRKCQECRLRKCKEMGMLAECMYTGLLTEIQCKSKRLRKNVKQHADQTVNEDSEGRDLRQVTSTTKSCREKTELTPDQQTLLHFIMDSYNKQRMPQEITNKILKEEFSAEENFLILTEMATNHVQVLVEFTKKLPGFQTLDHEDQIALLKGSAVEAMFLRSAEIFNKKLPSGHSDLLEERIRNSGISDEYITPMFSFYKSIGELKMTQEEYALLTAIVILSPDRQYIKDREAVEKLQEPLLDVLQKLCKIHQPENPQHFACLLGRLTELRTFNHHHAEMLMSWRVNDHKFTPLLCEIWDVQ
Briefly: Ratio of guggulsterone IC50 to compound IC50 for GST-tagged FXRalpha LBD (unknown origin) assessed as inhibition of CDCA-induced bio-SRC-1 recruitment after 30 mins by fluorescence based HTRF assay. (TR-FRET usually uses a lanthanide donor and a delayed reading to cut background.)

For assay [2], the target named is T2, Bile acid receptor (Homo sapiens, UniProt Q96RI1).
T2 sequence (Q96RI1 whole entry): T1 sequence (whole entry)
Kind of assay: Antagonist activity at GST-tagged FXRalpha LBD (unknown origin) assessed as inhibition of CDCA-induced bio-SRC-1 recruitment after 30 mins by fluorescence based HTRF assay. The method in brief: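 HTRF coactivator-recruitment assay: 10 nM GST-FXRα LBD with 100 nM biotinylated SRC-1 peptide, with CDCA as agonist present. Compounds were tested at a single concentration or a concentration series, incubated 30 min at room temperature, then fluorescence read. Values are mean SD of triplicate measurements.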

Usually IC50 stands for the concentration needed to halve the response being measured. Take `CCc1cc(C(C)=O)c(OCc2ccccc2)cc1OCCCCCC(C)(C)c1nnn[nH]1`: the Ratio IC50 in assay [1] was determined as 100. The IC50 in assay [2] came out at 1.1 µM.

In the case of `CCCCc1cc(CC)c(O)cc1OCCCCCC(C)(C)c1nnn[nH]1`, in assay [2], the 50% inhibitory concentration (IC50) turned out to be 8.7 µM. On to `CCc1cc(C(C)=O)c(OCc2cccc(C)c2)cc1OCCCCCC(C)(C)c1nnn[nH]1`, for which the IC50 in assay [2] worked out at 1.2 µM.

As to `CCCCCCC(=O)c1cc(CC)c(OCCCCCC(C)(C)c2nnn[nH]2)cc1O`, the concentration for half-maximal inhibition (IC50) in assay [2] was found to be 8.4 µM. With `CCc1cc(C(=O)C(C)C)c(O)cc1OCCCCCC(C)(C)c1nnn[nH]1`, the IC50 in assay [2] is 8.6 µM.

Turning to `CCCCCCc1cc(C(C)=O)c(O)cc1OCCCCCC(C)(C)c1nnn[nH]1`, the IC50 in assay [2] was determined as 3.2 µM.

For `CCCc1cc(C(C)=O)c(O)cc1OCCCCCC(C)(C)c1nnn[nH]1`, in assay [2], the concentration for half-maximal inhibition (IC50) was found to be 25.2 µM.

As for `CCc1cc(CC)c(OCc2ccccc2)cc1OCCCCCC(C)(C)c1nnn[nH]1`, the IC50 in assay [2] worked out at 3.5 µM. On the same count and under the same terms, next, `CCc1cc(C(C)=O)c(O)cc1OCCCCCC(C)(C)c1nn[nH]n1` [LY-255283]: 35.2 µM; `CCc1cc(C(=O)c2ccccc2)c(O)cc1OCCCCCC(C)(C)c1nnn[nH]1`: 3.1 µM; `CCc1cc(C(C)=O)c(OC(C)c2ccccc2)cc1OCCCCCC(C)(C)c1nnn[nH]1` (configuration not stated): 1.7 µM. On the same count and under the same terms, then `CC(=O)c1cc(CC(C)C)c(OCCCCCC(C)(C)c2nnn[nH]2)cc1O`, with 5.8 µM; and `CCc1cc(CC)c(OCCCCCC(C)(C)c2nn[nH]n2)cc1O`, with 3.1 µM; and `CCCCc1cc(C(C)=O)c(OCc2ccccc2)cc1OCCCCCC(C)(C)c1nnn[nH]1`, with 7.8 µM. Same read-out and setting: then `CCc1cc(C(C)=O)c(OC2CCCC2)cc1OCCCCCC(C)(C)c1nnn[nH]1`, with 3.3 µM; and `CCc1cc(C(C)=O)c(OC)cc1OCCCCCC(C)(C)c1nnn[nH]1`, with 5.5 µM; and `CCCCc1cc(C(C)=O)c(O)cc1OCCCCCC(C)(C)c1nnn[nH]1`, with 1.5 µM. With `CCCCC(=O)c1cc(CC)c(OCCCCCC(C)(C)c2nnn[nH]2)cc1O`, in assay [2], the IC50 was 5.4 µM. Take `CCc1cc(C(C)=O)c(OCC2CCCCC2)cc1OCCCCCC(C)(C)c1nnn[nH]1`: in assay [2], the concentration for half-maximal inhibition (IC50) stood at 2.9 µM.

For `CCC(=O)c1cc(CC)c(OCCCCCC(C)(C)c2nnn[nH]2)cc1O`, the 50% inhibitory concentration (IC50) in assay [2] is 8.5 µM.

For `CCc1cc(C(C)=O)c(O)cc1OCCCCCC(C)(C)C(=O)O`, in assay [2], the half-maximal inhibitory concentration (IC50) was above 100 µM.
